Source: PubChem BioAssay
Hits are enriched below; roughly 3.8% of the tested compounds scored in any of these assays.
KCNK3 inh: human KCNK3 channel inhibition, primary screen | CHO-KCNK3 thallium flux, FluxOR fluorescence; hits give low values | B-score at 10 µM | hit rate 0.84% among 340,000;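 active means B-score under library mean minus 4 SD, starting fluorescence ratio at most library mean plus 5 SD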;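 further: more negative B-score means stronger inhibition of thallium flux through KCNK3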
KCNK9 inh: inhibitors of human KCNK9 two-pore domain potassium channel; Q9NPC2; HEK293 KCNK9, FluxOR thallium flux fluorescence; hits give low values; B-score at 10 µM; hit rate 1.2% among 310,000;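 active means ratio B-score over 3 SD below the library mean, with starting fluorescence within 5 SD of its mean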;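 further: negative B-score means less thallium flux so channel inhibition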
KCNQ1 inh: human KCNQ1 channel inhibition; hit rate 1.3% among 310,000; CHO-K1 KCNQ1, FluxOR thallium flux fluorescence; hits give high values; AID 2642; B-score at 10 µM; P51787;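 active means compounds whose thallium flux B-score, printed positive for inhibition, exceeds three library SD while starting fluorescence stays within three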;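 further: channel opened by potassium depolarization with thallium stimulus after 20 min compound exposure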
KCNQ1 act: human KCNQ1 channel potentiation or activation. B-score at 10 µM. P51787. CHO-K1 KCNQ1, thallium flux FluxOR fluorescence; hits give high values. hit rate 0.35% among 310,000. AID 2648;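 active means fluorescence ratio B-score, a plate-corrected score, at least three library SD, with initial intensity B-score within 5 SD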
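assay system = CHO-K1 cells stably expressing KCNQ1 | medium = assay buffer, equal DMSO in all wells | timing = 37 °C overnight plating, 90-min dark dye load, 20-min compound pretreatment | measured by = kinetic FluxOR thallium fluorescence, 10-s 1-Hz baseline, 110-s post-stimulus read | measure = fluorescence change relative to baseline, converted to B score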
hERG protect: compounds protecting human hERG from proarrhythmic drug block; Q12809; CHO-hERG, FluxOR thallium flux, dofetilide IC70 present; activation (rescue from dofetilide block), less the hit threshold, % at 10 µM; hit rate 0.51% among 310,000;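 active means activation above the mean of controls blocked by dofetilide plus 5 SD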;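 further: thallium influx through hERG after potassium depolarization seen as dye fluorescence rise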
Target sequence (Q12809 whole entry, looked up): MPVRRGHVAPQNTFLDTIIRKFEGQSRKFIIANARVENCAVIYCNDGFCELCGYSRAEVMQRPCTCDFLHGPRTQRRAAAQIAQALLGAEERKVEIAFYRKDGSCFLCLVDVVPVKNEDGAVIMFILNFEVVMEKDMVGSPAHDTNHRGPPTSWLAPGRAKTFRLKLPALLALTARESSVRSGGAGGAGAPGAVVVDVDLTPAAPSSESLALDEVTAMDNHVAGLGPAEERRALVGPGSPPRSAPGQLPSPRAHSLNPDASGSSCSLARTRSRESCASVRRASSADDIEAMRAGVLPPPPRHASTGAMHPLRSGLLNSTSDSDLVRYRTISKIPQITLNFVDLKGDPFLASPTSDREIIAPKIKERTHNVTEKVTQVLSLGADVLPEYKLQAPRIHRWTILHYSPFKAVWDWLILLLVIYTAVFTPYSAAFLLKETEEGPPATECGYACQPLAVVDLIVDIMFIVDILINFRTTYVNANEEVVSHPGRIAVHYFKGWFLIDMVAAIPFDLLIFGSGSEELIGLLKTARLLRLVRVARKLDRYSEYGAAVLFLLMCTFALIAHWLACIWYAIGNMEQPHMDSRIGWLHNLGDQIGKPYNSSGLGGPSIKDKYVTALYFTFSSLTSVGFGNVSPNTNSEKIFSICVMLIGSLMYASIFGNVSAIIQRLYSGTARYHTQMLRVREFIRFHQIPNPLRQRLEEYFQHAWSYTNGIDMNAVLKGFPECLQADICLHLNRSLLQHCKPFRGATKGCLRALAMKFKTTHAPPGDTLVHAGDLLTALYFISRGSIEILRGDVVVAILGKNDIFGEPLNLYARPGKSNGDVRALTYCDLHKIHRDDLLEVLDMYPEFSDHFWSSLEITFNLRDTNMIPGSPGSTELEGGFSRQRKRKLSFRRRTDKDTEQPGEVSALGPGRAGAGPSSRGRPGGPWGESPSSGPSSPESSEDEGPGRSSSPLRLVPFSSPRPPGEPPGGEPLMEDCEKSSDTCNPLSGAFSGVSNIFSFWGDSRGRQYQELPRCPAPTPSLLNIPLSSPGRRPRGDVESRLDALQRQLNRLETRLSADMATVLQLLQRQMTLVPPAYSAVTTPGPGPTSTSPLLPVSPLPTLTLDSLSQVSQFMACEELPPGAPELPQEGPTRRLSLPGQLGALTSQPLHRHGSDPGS
Kir21 inh: blocks the mouse Kir2.1 inward-rectifier potassium channel; HEK293-Kir2.1, FluxOR thallium flux fluorescence; hits give low values; P35561; hit rate 0.85% among 310,000; B-score at 10 µM;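 active means fluorescence ratio B-score at or below minus 3 SD of library scores, with starting-brightness B-score within 2 SD, cut at about -4.2 in these data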;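 further: channel flux triggered by added potassium and thallium sulfate stimulus; B-score of peak minus minimum fluorescence over baseline after thallium stimulus; more negative B-score means stronger Kir2.1 block with less thallium influx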
Large screens that a line does not name were inactive.

CCOC(=O)c1cc(C#N)c(SCc2cccc3ccccc23)nc1C	none
CN(C)CCOC(C1CCCCC1)C1CCCCC1	Kir21 inh -4.59
O=C(O)c1ccccc1CSc1nc2ccccc2[nH]1	none
O=S(=O)(c1cnc(Cl)c(Cl)c1)N1CCCc2ccccc21	Kir21 inh -4.6
COc1ccc(C[C@H]2CN3C(=NC[C@H]3Cc3ccccc3)N2CCNC(=O)c2ccc(C)c(Br)c2)cc1	KCNQ1 inh 7, Kir21 inh -7.3
COc1ccc(C(=O)Nn2c(SCC(=O)c3ccc(Cl)cc3)nc3ccccc3c2=O)cc1	KCNK9 inh -7.1
Cc1ccc(-c2cccc(C3CC=CC4C3C(=O)N(Cc3ccccc3)C4c3ccc4ccccc4c3)c2)cc1 (stereo not given)	hERG protect 8.4
C=CCn1c(=O)c2ccccc2n2nnc(C(=O)OCC)c12	none
CCOc1ccc(-n2cc(-c3ccccc3)c3c(=S)nc[nH]c32)cc1	KCNQ1 act 39
Cc1cc(C)c(S(=O)(=O)N2CCOC2CNC(=O)C(=O)NCCN(C)C)c(C)c1 (stereo not given)	none
COc1ccc(CNc2oc(-c3cccc4ccccc34)nc2C#N)cc1	KCNK9 inh -7.3
O=C(COC(=O)Cc1n[nH]c(=O)c2ccccc12)NNC(=O)c1ccc(Br)cc1	none (no result: KCNK9 inh, KCNQ1 inh, KCNQ1 act, hERG protect, Kir21 inh)
Oc1c(Br)cc(Br)cc1/C=N/c1nc2c(s1)CCCC2	KCNQ1 act 13
O=C(OCc1nnc(-c2ccc(Cl)cc2)o1)c1ccc(O)cc1	none
O=C(Oc1ccc(Br)cc1C(=S)N1CCOCC1)c1ccccc1	KCNK9 inh -8.01
COc1ccc(N2C(=O)CSC23C(=O)N2CCCc4cccc3c42)cc1 (stereo not given)	none
COc1ccc(CNCc2ccncc2)c(OC)c1	none
CC(=NNc1nc2ccccc2s1)c1ccncn1	none (no result: KCNK9 inh, KCNQ1 inh, KCNQ1 act, hERG protect, Kir21 inh)
CCOc1cc(CNC2CCCC2)cc(Cl)c1OCc1ccccc1	Kir21 inh -8.8
CCN(CC)CCn1c(=N)n(CC(O)COc2cccc(C)c2)c2ccccc21 (stereo not given)	Kir21 inh -7.93
Cc1nn(C2CCCO2)c(=O)nc1N (stereo not given)	none (no result: KCNK3 inh)
O=C(N/N=C/c1cc([N+](=O)[O-])ccc1O)c1ccc(COc2ccc3c(c2)CCC3)o1	hERG protect 14.2
CCOC(=O)c1c(-c2ccc(C)o2)csc1NC(=S)NC(=O)N(C)C	KCNQ1 act 39, hERG protect 14
C[C@H](NC(=O)N1CCn2c1nc1ccccc12)C(=O)NCc1ccccc1	none
COCc1c(C(=O)NCCOc2ccc(Cl)cc2)oc2ccccc12	KCNK3 inh -8.9 (no result: KCNK9 inh, KCNQ1 inh, KCNQ1 act, hERG protect, Kir21 inh)
CCN(CC)c1nc(C(F)(F)F)nc2c1nnn2Cc1ccccc1	KCNQ1 inh 6
Cc1ccc(S(=O)(=O)CCC(=O)OCC(=O)Nc2ccc(N3CCOCC3)cc2)cc1	none
O=C(NC1CC1)c1cccc(NC(=O)c2cnn(-c3ccccc3)n2)c1	none (no result: KCNK9 inh, KCNQ1 inh, KCNQ1 act, hERG protect, Kir21 inh)
CCN(CC)c1nc(OCCNC(=O)Nc2ccccc2)nc(N(CC)CC)n1	KCNK9 inh -7.9, KCNQ1 inh 10, Kir21 inh -5.3
N=c1sccn1CC(=O)Nc1ccccc1Sc1ccccc1	Kir21 inh -4.84
COc1ccc(CN(C)C(c2ccccc2)c2nnnn2-c2ccccc2C)c(OC)c1C (stereo not given)	KCNK9 inh -7.87
NNC(=O)CNc1ccccc1Cl	hERG protect 5.6
CCCCc1nc2ccccc2c(N)c1CCC (tested in a mixture with another compound)	Kir21 inh -8.29
O=C(Nc1cccc(Cl)c1)N(CCN1CCOCC1)Cc1ccccc1F	none
CCC(C)n1c(SCC(=O)Nc2cc(C)on2)nc2ccccc2c1=O (stereo not given)	none
COc1ccc(Cl)cc1NCCC(O)c1ccc(F)cc1 (stereo not given)	Kir21 inh -4.8
Cn1c(-c2ccccc2)cnc1SCC(=O)N1CCCc2ccccc21	Kir21 inh -7.46
O=C(Nc1cccc(NC(=O)c2cccs2)c1)c1ccco1	KCNK9 inh -6.57
CCOc1ccc(C(=O)NCC(=O)NCCSc2ccc(Br)cc2)cc1OCC	KCNK3 inh -9.8 (no result: KCNK9 inh, KCNQ1 inh, KCNQ1 act, hERG protect, Kir21 inh)
COCCNC(=O)C(c1ccncc1)N(C(=O)Cn1nnc2ccccc21)c1ccc(OC)cc1 (stereo not given)	hERG protect 5.0
CCCn1c(=N)n(CC(=O)C(C)(C)C)c2ccccc21	KCNQ1 inh 6
